Measured values from ChEMBL document CHEMBL3822380, “Simple avarone mimetics as selective agents against multidrug resistant cancer cells” (Eur J Med Chem, 2016).
In brackets after ≈: the same amount, converted by molar mass. Activity calls are given as the source filed them.

What was measured:
Micrococcus luteus [1] = assay: Antibacterial activity against Micrococcus luteus ATCC 4698 by broth microdilution method; assay type: functional; conditions: NCTC 2665
How it was run: (§1)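 Broth microdilution per NCCLS. Compounds dissolved in DMSO as 10 mg/mL stock, diluted in Mueller Hinton broth (bacteria) or Sabouraud dextrose broth (fungi). Amikacin served as the positive control for bacteria and nystatin for fungi.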

Clostridium sporogenes = assay: Antibacterial activity against Clostridium sporogenes ATCC 19404 by broth microdilution method; assay type: functional; how it was run: as §1
Escherichia coli = assay: Antibacterial activity against Escherichia coli ATCC 25922 by broth microdilution method; assay type: functional; how it was run: as §1
Proteus hauseri = assay: Antibacterial activity against Proteus hauseri ATCC 13315 by broth microdilution method; assay type: functional; how it was run: as §1
Salmonella enteritidis = assay: Antibacterial activity against Salmonella enterica subsp. enterica serovar Enteritidis ATCC 13076 by broth microdilution method; assay type: functional; how it was run: as §1
Pseudomonas aeruginosa = assay: Antibacterial activity against Pseudomonas aeruginosa ATCC 9027 by broth microdilution method; assay type: functional; how it was run: as §1
Candida albicans = assay: Antifungal activity against Candida albicans ATCC 10231 by broth microdilution method; assay type: functional; how it was run: as §1
Saccharomyces cerevisiae = assay: Antifungal activity against Saccharomyces cerevisiae ATCC 9763 by broth microdilution method; assay type: functional; how it was run: as §1
Aspergillus brasiliensis = assay: Antifungal activity against Aspergillus brasiliensis ATCC 16404 by broth microdilution method; assay type: functional; how it was run: as §1
NCI-H460 [2] = assay: Induction of apoptosis in human NCI-H460 cells assessed as live cells at 25 uM after 72 hrs by annexin-V/propidium iodide staining-based flow cytometric analysis (reference value: 98.3%); assay type: functional
NCI-H460 [3] = assay: Induction of apoptosis in human NCI-H460 cells assessed as early apoptotic cells at 25 uM after 72 hrs by annexin-V/propidium iodide staining-based flow cytometric analysis (reference value: 0.3%); assay type: functional
NCI-H460 [4] = assay: Induction of apoptosis in human NCI-H460 cells assessed as late apoptotic/necrotic cells at 25 uM after 72 hrs by annexin-V/propidium iodide staining-based flow cytometric analysis (reference value: 0.2%); assay type: functional
NCI-H460 [5] = assay: Induction of apoptosis in human NCI-H460 cells assessed as dead cells at 25 uM after 72 hrs by annexin-V/propidium iodide staining-based flow cytometric analysis (reference value: 1.2%); assay type: functional
NCI-H460 [6] = assay: Induction of apoptosis in multidrug resistant human NCI-H460 cells assessed as live cells at 25 uM after 72 hrs by annexin-V/propidium iodide staining-based flow cytometric analysis (reference value: 96.4%); assay type: functional
NCI-H460 [7] = assay: Induction of apoptosis in multidrug resistant human NCI-H460 cells assessed as early apoptotic cells at 25 uM after 72 hrs by annexin-V/propidium iodide staining-based flow cytometric analysis (reference value: 1.1%); assay type: functional
NCI-H460 [8] = assay: Induction of apoptosis in multidrug resistant human NCI-H460 cells assessed as late apoptotic/necrotic cells at 25 uM after 72 hrs by annexin-V/propidium iodide staining-based flow cytometric analysis (reference value: 1%); assay type: functional
NCI-H460 [9] = assay: Induction of apoptosis in multidrug resistant human NCI-H460 cells assessed as dead cells at 25 uM after 72 hrs by annexin-V/propidium iodide staining-based flow cytometric analysis (reference value: 1.5%); assay type: functional
[10] = Induction of apoptosis in human HaCaT cells assessed as live cells at 25 uM after 72 hrs by annexin-V/propidium iodide staining-based flow cytometric analysis (reference value: 96.8%); assay type: cell-based; conditions: read-out: Activity
HaCaT [11] = assay: Induction of apoptosis in human HaCaT cells assessed as early apoptotic cells at 25 uM after 72 hrs by annexin-V/propidium iodide staining-based flow cytometric analysis (reference value: 0.2%); assay type: cell-based
HaCaT [12] = assay: Induction of apoptosis in human HaCaT cells assessed as late apoptotic/necrotic cells at 25 uM after 72 hrs by annexin-V/propidium iodide staining-based flow cytometric analysis (reference value: 0.2%); assay type: cell-based
HaCaT [13] = assay: Induction of apoptosis in human HaCaT cells assessed as dead cells at 25 uM after 72 hrs by annexin-V/propidium iodide staining-based flow cytometric analysis (reference value: 2.8%); assay type: cell-based
Kocuria rhizophila = assay: Antibacterial activity against Kocuria rhizophila ATCC 9341 by broth microdilution method; assay type: functional; conditions: DC2201; how it was run: as §1
NCI-H460 [14] = assay: Cytotoxicity against human NCI-H460 cells after 72 hrs by MTT assay; assay type: functional, cell-based; conditions: NCI-H460, 72 h
How it was run: (§2)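 Seeding in 96-well plates at 1000 (NCI-H460), 2000 (NCI-H460/R) or 4000 (HaCaT) cells/well, treated after 24 h for 72 h. MTT at 0.4 mg/mL final, 4 h at 37 °C. Formazan dissolved in DMSO, absorbance read at 540 nm. Inhibition % = (1 − A treated/A untreated)×100. IC30 and IC50 obtained by linear regression.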

NCI-H460 [15] = assay: Cytotoxicity against multidrug resistant human NCI-H460 cells after 72 hrs by MTT assay; assay type: functional, cell-based; conditions: NCI-H460, 72 h; how it was run: as §2
HaCaT [16] = assay: Cytotoxicity against human HaCaT cells after 72 hrs by MTT assay; assay type: cell-based; conditions: for IC50: Homo sapiens, HaCaT; for IC30: human, hacat; how it was run: as §2
[17] = Selectivity ratio of IC30/IC50 for human HaCaT cells to IC30/IC50 for human NCI-H460 cells; assay type: ADME, cell-based; conditions: HaCaT cells versus NCI-H460 cells
How it was run: (§3)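 Fold threshold of 1.5 used to call selectivity to cancer cells, resistance, or selectivity to MDR cells.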

[18] = Selectivity ratio of IC30/IC50 for human HaCaT cells to IC30/IC50 for multidrug resistant human NCI-H460 cells; assay type: ADME, cell-based; conditions: HaCaT cells versus multidrug resistant NCI-H460 cells; how it was run: as §3
NCI-H460 [19] = assay: Selectivity ratio of IC30/IC50 for human NCI-H460 cells to IC30/IC50 for multidrug resistant human NCI-H460 cells; assay type: functional; how it was run: as §3
NCI-H460 [20] = assay: Induction of superoxide anion generation in human NCI-H460 cells at 25 uM after 72 hrs by DHE staining-based flow cytometric analysis relative to control; assay type: functional, cell-based
How it was run: (§4)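 Seeded as for cell death (50,000 or 100,000 cells/well), treated 72 h at 25 µM, with CDDP 5 µM as control. Adherent cells trypsinized and loaded with 1 µM DHE for 30 min at 37 °C in the dark, then washed twice in PBS. Flow cytometry at ex 488/em 585 nm (FL2-H). Mean fluorescence intensity corrected for autofluorescence and compared with untreated control.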

NCI-H460 [21] = assay: Induction of superoxide anion generation in multidrug resistant human NCI-H460 cells at 25 uM after 72 hrs by DHE staining-based flow cytometric analysis relative to control; assay type: functional, cell-based; how it was run: as §4
HaCaT [22] = assay: Induction of superoxide anion generation in human HaCaT cells at 25 uM after 72 hrs by DHE staining-based flow cytometric analysis relative to control; assay type: cell-based; how it was run: as §4
NCI-H460 [23] = assay: Induction of mitochondrial membrane potential depolarization in human NCI-H460 cells at 25 uM after 15 mins by JC1-staining-based flow cytometric analysis; assay type: functional, cell-based
How it was run: (§5)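 Cells treated with 25 µM compound, with CDDP 5 µM as control. Stained with JC-1 for 15 min at 37 °C in a CO2 incubator, washed twice in assay buffer and resuspended in PBS. Flow cytometry read red aggregate (FL2-H) versus green monomer (FL1-H) fluorescence. Live cells were also imaged by fluorescence microscopy.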

NCI-H460 [24] = assay: Induction of mitochondrial membrane potential depolarization in multidrug resistant human NCI-H460 cells at 25 uM after 15 mins by JC1-staining-based flow cytometric analysis; assay type: functional, cell-based; how it was run: as §5
HaCaT [25] = assay: Induction of mitochondrial membrane potential depolarization in human HaCaT cells at 25 uM after 15 mins by JC1-staining-based flow cytometric analysis; assay type: cell-based; conditions: 0.25 h; how it was run: as §5
Staphylococcus aureus = assay: Antibacterial activity against Staphylococcus aureus ATCC 6538 by broth microdilution method; assay type: functional; how it was run: as §1
Bacillus spizizenii = assay: Antibacterial activity against Bacillus subtilis ATCC 6633 by broth microdilution method; assay type: functional; how it was run: as §1
Micrococcus luteus [26] = assay: Antibacterial activity against Micrococcus luteus ATCC 10240 by broth microdilution method; assay type: functional; how it was run: as §1
NCI-H460 [27] = assay: Resistance index, ratio of IC30/IC50 for multidrug resistant human NCI-H460 cells to IC30/IC50 for human NCI-H460 cells; assay type: functional; how it was run: as §3

Compound | MIC (Micrococcus luteus [1]) | MIC (Clostridium sporogenes) | MIC (Escherichia coli) | MIC (Proteus hauseri) | MIC (Salmonella enteritidis) | MIC (Pseudomonas aeruginosa) | MIC (Candida albicans) | MIC (Saccharomyces cerevisiae) | MIC (Aspergillus brasiliensis) | MIC (Kocuria rhizophila) | IC30 (NCI-H460 [14]) | IC50 (NCI-H460 [14]) | IC30 (NCI-H460 [15]) | IC50 (NCI-H460 [15]) | IC50 (HaCaT [16]) | IC30 (HaCaT [16]) | selectivity ratio [17] | selectivity ratio [18] | MIC (Staphylococcus aureus) | MIC (Bacillus spizizenii) | also measured
CC(C)(C)C1=CC(=O)C=C(NCCc2ccccc2)C1=O | 2210 µM (≈ 626 µg/mL) | 4420 µM (≈ 1250 µg/mL) | 9 µM (≈ 2.55 µg/mL) | 17700 µM (≈ 5010 µg/mL) | 4420 µM (≈ 1250 µg/mL) | 4420 µM (≈ 1250 µg/mL) | 34 µM (≈ 9.63 µg/mL) | 34 µM (≈ 9.63 µg/mL) | 1110 µM (≈ 313 µg/mL) | 17700 µM (≈ 5010 µg/mL) | 7 µM | 14 µM | 3 µM | 6 µM | 23 µM | 19 µM | ≤ 1.5 | ≤ 1.5 | 9 µM (≈ 2.55 µg/mL) | 4420 µM (≈ 1250 µg/mL) | Activity (NCI-H460 [2]): 66.1%; Activity (NCI-H460 [3]): 2.4%; Activity (NCI-H460 [4]): 9.5%; Activity (NCI-H460 [5]): 22%; Activity (NCI-H460 [6]): 45.9%; Activity (NCI-H460 [7]): 2%; Activity (NCI-H460 [8]): 11.8%; Activity (NCI-H460 [9]): 40.3%; viability at 72 h, 25 µM [10]: 74.8%; Activity (HaCaT [11]): 4.1%; Activity (HaCaT [12]): 6.9%; Activity (HaCaT [13]): 14.2%; selectivity ratio (NCI-H460 [19]): <=1.5; Activity (NCI-H460 [20]): inactive; Activity (NCI-H460 [21]): Active; Activity (HaCaT [22]): Non-toxic; Activity (NCI-H460 [23]): Active; Activity (NCI-H460 [24]): Active; Activity (HaCaT [25]): Non-toxic; MIC (Micrococcus luteus [26]): 34 µM (≈ 9.63 µg/mL)
CCCCNC1=CC(=O)C(C(C)(C)C)=CC1=O | 2470 µM (≈ 581 µg/mL) | 1240 µM (≈ 291 µg/mL) | 19 µM (≈ 4.47 µg/mL) | 1240 µM (≈ 291 µg/mL) | 620 µM (≈ 146 µg/mL) | 620 µM (≈ 146 µg/mL) | 77 µM (≈ 18.1 µg/mL) | 154 µM (≈ 36.2 µg/mL) | 2460 µM (≈ 580 µg/mL) | 2470 µM (≈ 581 µg/mL) | 5 µM | 36 µM | 19 µM | 72 µM | > 100 µM | 50 µM | ≤ 1.5 | ≤ 1.5 | 38 µM (≈ 8.94 µg/mL) | 1240 µM (≈ 291 µg/mL) | Ratio (NCI-H460 [27]): <=1.5; MIC (Micrococcus luteus [26]): 38 µM (≈ 8.94 µg/mL)
